The record followed here is ChEMBL document CHEMBL1127479, “Synthesis and structure-activity studies of N,N'-diarylguanidine derivatives. N-(1-naphthyl)-N'-(3-ethylphenyl)-N'-methylguanidine: a new, selective noncompetitive NMDA receptor antagonist” (J Med Chem, 1994).

By pIC50 is commonly meant −log10 of the IC50, conventionally taken in molar units. Higher therefore signals a small IC50.

The structures appear in SMILES notation. pIC50: −log10 of the molar value. Bounds are passed on as bounds.

One assay has as its target Glutamate NMDA receptor. Description: In vitro concentration required to inhibit specific [3H]MK-801 radioligand binding to N-methyl-D-aspartate (NMDA) receptor on rat brain membrane. An outline of the steps: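 Rat brain crude synaptic membranes, thawed, pretreated at 1 mg protein/mL with 0.01% Triton X-100 for 15 min at 37 °C, then washed three times by centrifugation. Filtration stop. IC50 taken from displacement curves or nonlinear least-squares regression.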
The compound `C/[N+](=C(/[NH-])Nc1cccc([N+](=O)[O-])c1)c1cccc2ccccc12` gave a negative-log IC50 (pIC50) of 5.55.
Compound `CC(C)c1ccccc1N=C(N)Nc1ccccc1C(C)C` showed a pIC50 of 6.66.
`Cc1cccc(NC(=N)Nc2cccc(C)c2)c1` gave a negative-log IC50 (pIC50) of 6.47.
For the compound `CCc1ccccc1NC(=N)Nc1ccccc1CC`, the pIC50 was 6.09.
For the compound `NC(=Nc1ccccc1I)Nc1ccccc1I`, the negative-log IC50 (pIC50) was 6.64.
Compound `NC(=Nc1cccc2ccccc12)N(c1ccccc1)c1cccc2ccccc12` had a pIC50 of 6.32.
Compound `CCN(C(=N)N(C)c1cccc2ccccc12)c1cccc2ccccc12` gave a negative-log IC50 (pIC50) of 7.28.
In the case of `NC(=Nc1cccc2ccccc12)N1CCCCCC1`, the pIC50 was 5.00.
Regarding `N=C(Nc1cccc2c1CCC2)Nc1cccc2c1CCC2`, the pIC50 was 6.30.
As to `CCc1cccc(N=C(N)N(C)c2cccc3ccccc23)c1`, the pIC50 is 6.27.
On to `Cc1cccc(N=C(N)N(C)c2cccc(C)c2)c1`, for which the negative logarithm of the IC50 (pIC50) is 5.70.
`CCc1cccc(N(CC)C(N)=Nc2cccc3ccccc23)c1`: the negative logarithm of the IC50 (pIC50) is 7.14.
As for `CN(C(=N)Nc1cccc2ccccc12)c1cccc([N+](=O)[O-])c1`, the negative-log IC50 (pIC50) is 7.06.
Compound `N=C(Nc1cccc2ccccc12)N1CCC(c2ccccc2)CC1` had a negative-log IC50 (pIC50) of 5.00.
For `CN(C(N)=Nc1cccc(N=[N+]=[N-])c1)c1cccc2ccccc12`, the negative-log IC50 (pIC50) was 5.77.
The same measure, in the same setting: with `N=C(N1CCc2ccccc21)N1CCc2ccccc21` the figure was under 4.00; with `N=C(Nc1ccccc1)Nc1ccccc1`, 5.46.
`CCc1ccc(NC(=N)Nc2ccc(CC)cc2)cc1` gave a negative-log IC50 (pIC50) of 4.99.
In the case of `CC(C)(C)c1ccccc1NC(=N)Nc1ccccc1C(C)(C)C`, the pIC50 is 4.42.
Turning to `CCc1cccc(NC(=N)Nc2cccc(CC)c2)c1`, the negative logarithm of the IC50 (pIC50) was 6.77.
`CCCc1cccc(NC(=N)Nc2cccc(CCC)c2)c1` showed a pIC50 of 5.70.
For the compound `N=C(Nc1cccc2ccccc12)Nc1cccc2ccccc12`, the pIC50 is 6.48.
For the compound `NC(=Nc1ccc(Br)cc1)Nc1ccc(Br)cc1`, the negative-log IC50 (pIC50) is 4.47.
As to `NC(=Nc1ccccc1-c1ccccc1)Nc1ccccc1-c1ccccc1`, the pIC50 is 5.00.
Turning to `Cc1ccc(N=C(N)Nc2ccc(C)cc2)cc1`, the negative-log IC50 (pIC50) is 4.88.
On to `CC(C)c1ccc(NC(=N)Nc2ccc(C(C)C)cc2)cc1`, for which the pIC50 was 4.63.
As to `CC(C)c1cccc(NC(=N)Nc2cccc(C(C)C)c2)c1`, the pIC50 was 6.39.
Compound `CCc1cccc(N(C)C(=N)N(CC)c2cccc3ccccc23)c1` gave a pIC50 of 7.01.
In turn, `CN(C(=N)N(C)c1cccc2ccccc12)c1cccc2ccccc12` had a negative logarithm of the IC50 (pIC50) of 7.16.
Same read-out and setting: the result for `CN(C(N)=Nc1cccc2ccccc12)c1cccc2ccccc12` reads 6.94.
`CN(C(N)=Nc1cccc(N)c1)c1cccc2ccccc12`: the pIC50 was 5.00.
Take `CCc1cccc(N=C(N)N2CCC(c3ccccc3)CC2)c1`: the pIC50 was 5.00.
For the compound `Cc1cccc(NC(=N)Nc2cccc3ccccc23)c1`, the pIC50 was 6.72.
In turn, `CC(C)c1ccccc1N=C(N)Nc1cccc2ccccc12` had a pIC50 of 6.99.
For `CCc1cccc(N(C)C(=N)N(C)c2cccc3ccccc23)c1`, the pIC50 is 7.00.
As for `CN(C(=N)N(c1ccccc1)c1cccc2ccccc12)c1cccc2ccccc12`, the negative logarithm of the IC50 (pIC50) is 6.33.
Turning to `CN(C(N)=Nc1cccc2ccccc12)c1cccc(N=[N+]=[N-])c1`, the pIC50 was 7.19.
Compound `NC(=Nc1cccc2ccccc12)Nc1ccccc1I` had a pIC50 of 6.68.
On the same count and under the same terms, the result for `CN(C(N)=Nc1cccc2ccccc12)c1ccccc1` reads 5.99.
With `CCN(C(N)=Nc1cccc2ccccc12)c1cccc2ccccc12`, the negative logarithm of the IC50 (pIC50) is 6.93.
Regarding `NC(=Nc1cccc2ccccc12)NCc1ccccc1`, the pIC50 was 5.54.
With `N=C(Nc1cccc2ccccc12)N1CCCCC1`, the pIC50 is 5.00.
Compound `COc1cccc(N=C(N)Nc2cccc(OC)c2)c1` had a negative logarithm of the IC50 (pIC50) of 6.31.
`CCc1cccc(NC(=N)Nc2cccc3ccccc23)c1`: the pIC50 is 7.41.
Still for that read-out and setting: the result for `N=C(Nc1ccc2ccccc2c1)Nc1ccc2ccccc2c1` reads 4.90; that for `CC(C)c1ccccc1N=C(N)N(C)c1cccc2ccccc12`, 6.07.
For `CN(C(N)=Nc1cccc2ccccc12)c1cccc(N)c1`, the negative logarithm of the IC50 (pIC50) is 5.68.
In turn, `CCc1cccc(N(C)C(N)=Nc2cccc3ccccc23)c1` showed a pIC50 of 7.44.
Consider `Cc1ccccc1NC(=N)Nc1ccccc1C` [DITOLYLGUANIDINE], for which the pIC50 is 5.04.

Molecular target in the next assay: not listed separately
The assay can be described thus: Tested in vitro for the concentration required to inhibit specific [3H]DTG radioligand binding to sigma receptor on guinea pig brain membrane.
The compound `CCc1ccccc1NC(=N)Nc1ccccc1CC` showed a pIC50 of 7.85.
Still for that read-out and setting: the result for `CCc1ccc(NC(=N)Nc2ccc(CC)cc2)cc1` reads 6.61.
Compound `CC(C)(C)c1ccccc1NC(=N)Nc1ccccc1C(C)(C)C` had a pIC50 of 6.45.
`NC(=Nc1ccccc1-c1ccccc1)Nc1ccccc1-c1ccccc1` showed a negative logarithm of the IC50 (pIC50) of 5.09.
